According to ChEMBL document CHEMBL4229470, “Synthetic molecules for disruption of the MYC protein-protein interface” (Bioorg Med Chem, 2018):
Converted amounts (≈) assume the structure as drawn. The source made the active and inactive calls. The calls are words filed in the database; no cut-off is given here.

Columns and labels:
[1] = system: dsDNA; assay: Binding affinity to biotin-labeled EBOX dsDNA (unknown origin) at 10 uM measured over 2.5 mins by SPR analysis; assay type: nucleic-acid assay
In short: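 SPR check of compound alone flowed over the DNA surface, without protein.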

[2] = biological target: T1, c-Myc/Max (Homo sapiens) (UniProt P01106+P61244); assay: Binding affinity to His-tagged Myc/Max (unknown origin) expressed in Escherichia coli BL21 at 10 uM by Bio-FET analysis
In short: (§1)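 Bio-FET chip screening at 10 μM against monomeric MAX (mMAX), MYC-MAX and MAX-MAX dimers. Heterodimers stabilized by a disulfide through a C-terminal cysteine introduced into the MYC bHLH and MAX constructs.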

[3] = biological target: Protein max (Homo sapiens) (UniProt P61244); assay: Binding affinity to His-tagged dimeric Max (unknown origin) expressed in Escherichia coli BL21 at 10 uM by Bio-FET analysis; in short: as §1
[4] = biological target: Myc proto-oncogene protein (Homo sapiens) (UniProt P01106); assay: Binding affinity to His-tagged Myc (unknown origin) expressed in Escherichia coli BL21 at 10 uM by Bio-FET analysis relative to KJ-Pyr-9
In short: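 His-tagged MYC bHLH construct immobilized on a Bio-FET chip. Compounds at 10 μM in 3% DMSO in MES buffer; chip response at 10 μM normalized to a 10 μM reference ligand (saturating, maximal signal) run on each chip.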

[5] = Solubility in pH 6 MES buffer by dynamic light scattering assay; assay type: physicochemical
In short: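 Dynamic light scattering in MES, pH 6.0, with <0.1% DMSO.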

[6] = biological target: Protein max (Homo sapiens) (UniProt P61244); assay: Binding affinity to His-tagged monomeric Max (unknown origin) expressed in Escherichia coli BL21 at 10 uM by Bio-FET analysis; in short: as §1
[7] = biological target: T1, c-Myc/Max (Homo sapiens); assay: Inhibition of biotin-labeled EBOX dsDNA binding to Myc-Max (unknown origin) at 10 uM preincubated for 15 mins followed by test compound-protein mixture addition to biotin-labeled EBOX dsDNA immobilized chip measured over 2.5 mins by SPR analysis; assay type: protein-complex assay
In short: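 SPR. Disulfide-stabilized MYC-MAX dimer incubated with compound at 10 μM, then flowed over a DNA chip surface; sensorgram perturbation compared with vehicle control.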

[8] = MRT in C57Bl6 mouse at 10 mg/kg, iv by LC-MS analysis; assay type: ADME, organism-based; conditions: in vivo
In short: (§2)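 Pharmacokinetic parameters determined in C57Bl6 mice.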

[9] = Volume of distribution at steady state in C57Bl6 mouse at 10 mg/kg, iv by LC-MS analysis; assay type: ADME, organism-based; conditions: in vivo; in short: as §2
[10] = MRT in rat at 1 mg/kg, iv; assay type: ADME, organism-based; conditions: in vivo
[11] = AUC (0 to infinity) in rat at 1 mg/kg, iv; assay type: ADME, organism-based; design: dose 1 mg/kg, time infinity, route intravenous; conditions: in vivo
[12] = Drug metabolism in rat liver microsomes assessed as oxidized furan ion formation by measuring parent compound remaining at 5 uM after 45 mins by LC-MS analysis; assay type: ADME, microsome; conditions: 0.75 h
In short: (§3)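 Compounds incubated with rat liver microsomes at 37 °C for the indicated times; mass analysis monitoring the oxidized furan ion; recovery calculated from the AUC of the extracted ion.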

[13] = Terminal half life in rat at 1 mg/kg, iv; assay type: ADME, organism-based; conditions: in vivo, read-out: beta t1/2 (converted)
[14] = Clearance in C57Bl6 mouse at 10 mg/kg, iv by LC-MS analysis; assay type: ADME, organism-based; conditions: in vivo; in short: as §2
[15] = system: Mus musculus; assay: AUMC (0 to infinity) in C57Bl6 mouse at 10 mg/kg, iv by LC-MS analysis; assay type: ADME, organism-based; conditions: in vivo; in short: as §2
[16] = Drug metabolism in rat liver microsomes assessed as oxidized furan ion formation by measuring parent compound remaining at 5 uM after 25 mins by LC-MS analysis; assay type: ADME, microsome; in short: as §3
[17] = Terminal half life in C57Bl6 mouse at 10 mg/kg, iv by LC-MS analysis; assay type: ADME, organism-based; conditions: in vivo, read-out: beta t1/2 (converted); in short: as §2
[18] = Drug metabolism in rat liver microsomes assessed as oxidized furan ion formation by measuring parent compound remaining at 5 uM after 15 mins by LC-MS analysis; assay type: ADME, microsome; conditions: 0.25 h; in short: as §3
[19] = Drug metabolism in rat liver microsomes assessed as oxidized furan ion formation by measuring parent compound remaining at 5 uM after 3 mins by LC-MS analysis; assay type: ADME, microsome; conditions: 0.05 h; in short: as §3
[20] = system: Rattus norvegicus; assay: AUMC (0 to infinity) in rat at 1 mg/kg, iv; assay type: ADME, organism-based; conditions: in vivo
[21] = AUC (0 to infinity) in C57Bl6 mouse at 10 mg/kg, iv by LC-MS analysis; assay type: ADME, organism-based; design: dose 10 mg/kg, route intravenous, time infinity; conditions: in vivo; in short: as §2
[22] = Clearance in rat at 1 mg/kg, iv; assay type: ADME, organism-based; conditions: in vivo
[23] = Drug metabolism in rat liver microsomes assessed as oxidized furan ion formation by measuring parent compound remaining at 5 uM after 7 mins by LC-MS analysis; assay type: ADME, microsome; in short: as §3

Chain of Myc proto-oncogene protein (Homo sapiens) (P01106 whole entry): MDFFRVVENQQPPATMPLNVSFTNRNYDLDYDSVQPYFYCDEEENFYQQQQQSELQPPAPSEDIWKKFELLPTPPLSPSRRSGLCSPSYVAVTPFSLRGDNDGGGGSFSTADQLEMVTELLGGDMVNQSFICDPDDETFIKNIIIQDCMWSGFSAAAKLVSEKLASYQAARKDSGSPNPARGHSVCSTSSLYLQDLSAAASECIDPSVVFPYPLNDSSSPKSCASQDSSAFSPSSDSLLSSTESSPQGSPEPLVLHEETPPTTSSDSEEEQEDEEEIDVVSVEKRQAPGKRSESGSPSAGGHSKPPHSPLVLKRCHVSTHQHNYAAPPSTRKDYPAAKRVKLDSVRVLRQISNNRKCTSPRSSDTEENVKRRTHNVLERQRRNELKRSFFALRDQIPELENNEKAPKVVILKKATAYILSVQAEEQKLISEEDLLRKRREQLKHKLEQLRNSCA
Chain of Protein max (Homo sapiens) (P61244 whole entry): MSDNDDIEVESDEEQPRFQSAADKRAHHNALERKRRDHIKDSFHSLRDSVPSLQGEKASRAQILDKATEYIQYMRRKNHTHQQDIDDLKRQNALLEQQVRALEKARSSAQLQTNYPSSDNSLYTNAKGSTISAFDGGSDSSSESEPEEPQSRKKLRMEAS

Structure (SMILES)	Activity [1]	Activity [2]	Activity [3]	Activity [4]	solubility [5]	Activity [6]	inhibition [7]	also measured
N#Cc1ccc(-c2cc(-c3ccc(C(=O)NN)cc3)cc(-c3ccco3)n2)cc1	inactive	inactive	inactive	0%	500 µM (≈ 190 µg/mL)	inactive	inactive	
Cn1ccnc1-c1cc(-c2ccc(C(N)=O)cc2)cc(-c2ccc(C#N)cc2)n1	inactive	inactive	inactive	41%	8 µM (≈ 3.04 µg/mL)	inactive	Active	
Cn1nncc1-c1cc(-c2ccc(C(N)=O)cc2)cc(-c2ccc(C#N)cc2)n1	inactive	inactive	inactive	55%	32 µM (≈ 12.2 µg/mL)	inactive	Active	
N#Cc1ccc(-c2cc(-c3ccc(C(N)=O)cc3)cc(-c3cncs3)n2)cc1	inactive	inactive	inactive	79%	64 µM (≈ 24.5 µg/mL)	inactive	Active	
NC(=O)c1ccc(-c2cc(-c3ccc([N+](=O)[O-])cc3)nc(-c3ccco3)c2)cc1	inactive		inactive		8 µM (≈ 3.08 µg/mL)	inactive		MRT [8]: 0.94 h; Vd [9]: 6.44 L/kg; MRT [10]: 1.7 h; AUC(0-inf) [11]: 258 ng·h/mL; Stability [12]: 22%; half-life [13]: 96 min; clearance [14]: 115 mL/min/kg; AUMC [15]: 1360 ng·h/mL; Stability [16]: 20.91%; half-life [17]: 60 min; Stability [18]: 25.88%; Stability [19]: 49.69%; AUMC [20]: 427 ng·h/mL; AUC(0-inf) [21]: 1450 ng·h/mL; clearance [22]: 65 mL/min/kg; Stability [23]: 31.47%
NC(=O)c1ccc(-c2cc(-c3ccc(-c4nccs4)cc3)nc(-c3ccco3)c2)cc1	inactive	inactive	inactive	97%		inactive	Active	MRT [8]: 4.3 h; Stability [12]: 62.23%; clearance [14]: 3.8 mL/min/kg; AUMC [15]: 190000 ng·h/mL; Stability [16]: 67.5%; Stability [18]: 74.39%; Stability [19]: 84.31%; AUC(0-inf) [21]: 44000 ng·h/mL; Stability [23]: 80.8%
COc1ccc(-c2cc(-c3ccc(C(N)=O)cc3)nc(-c3ccccc3)n2)cc1	inactive	inactive	inactive	0%	< 1 µM	inactive	inactive	
CNC(=O)c1ccc(-c2cc(-c3ccc(C#N)cc3)nc(-c3ccco3)c2)cc1	inactive	inactive	inactive	3.2%	25 µM (≈ 9.49 µg/mL)	inactive	Active	
N#Cc1ccc(-c2cc(-c3ccc(C(N)=O)cc3)cc(-c3ccco3)n2)cc1	inactive	inactive	inactive	106%	10 µM (≈ 3.65 µg/mL)	inactive	Active	
N#Cc1ccc(-c2cc(-c3ccc(-c4nnn[nH]4)cc3)cc(-c3ccco3)n2)cc1	inactive	inactive	inactive	92%	18 µM (≈ 7.03 µg/mL)	inactive	Active	
N#Cc1ccc(-c2cc(-c3ccc(C(N)=O)cc3)nc(-c3cc[n+]([O-])cc3)n2)cc1	inactive	inactive	inactive	0%	25 µM (≈ 9.84 µg/mL)	inactive	inactive	
c1coc(-c2cc(-c3nccs3)cc(-c3ccc(-c4nccs4)cc3)n2)c1	inactive	inactive	inactive	188%	< 1 µM	inactive	Active	
N#Cc1ccc(-c2cc(-c3ccc(C(N)=O)cc3)cc(-c3cnco3)n2)cc1	inactive	inactive	inactive	0%	250 µM (≈ 91.6 µg/mL)	inactive	inactive	
CS(=O)(=O)NC(=O)c1ccc(-c2cc(-c3ccc(C#N)cc3)nc(-c3ccco3)c2)cc1	inactive	inactive	inactive	76%	32 µM (≈ 14.2 µg/mL)	inactive	Active	
N#Cc1ccc(-c2cc(-c3ccc(C(N)=O)cc3)nc(-c3ccco3)n2)cc1	inactive	inactive	inactive	66%	8 µM (≈ 2.93 µg/mL)	inactive	Active	
N#Cc1ccc(-c2cc(-c3ccc(C(N)=O)cc3)cc(-c3cccc(F)c3)n2)cc1	inactive	inactive	inactive	0%	2 µM (≈ 0.787 µg/mL)	inactive	inactive	
NC(=O)c1ccc(-c2cc(-c3ccc(-c4cnco4)cc3)nc(-c3ccco3)c2)cc1	inactive	inactive	inactive	154%	15 µM (≈ 6.11 µg/mL)	inactive	Active	
